In data set [1] the test system is Human immunodeficiency virus 1. Kind of data set: Antiviral activity against HIV1 3B infected in human MT4 cells assessed as protection against virus-induced cytopathogenicity after 5 days by microtiter plate analysis. In kind it is functional, organism-based. Particulars: Human immunodeficiency virus 1, 3B, MT4, 120 h. In a few lines: (§1)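 MT-4 cells were grown in RPMI-1640 DM with 10% heat-inactivated calf serum and gentamicin. HIV-1 IIIB (100 CCID50) or mock infection was run in parallel with compounds in triplicate, at 37 °C and 5% CO2 for 5 days. Viability was read by MTT spectrophotometry. EC50 was the 50% reduction in virus cytopathic effect; CC50 was the 50% loss of mock-infected cell viability.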
In general terms: Protection from cytopathic effect is a common read-out in antiviral testing.

Data set [2] in a line: Cytotoxicity against human MT4 cells after 5 days by spectrophotometry. In kind it is cell-based. In a few lines:
as §1

Data set [3] has as its system Mycobacterium tuberculosis. Kind of data set: Antimycobacterial activity against Mycobacterium tuberculosis H37Ra by agar dilution method. In kind it is functional. In short, it runs like this: (§2)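 Log-phase MTB was tested by agar dilution on Middlebrook 7H11 with OADC, following NCCLS guidance. MIC was the lowest concentration giving complete growth inhibition, determined in triplicate.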

Data set [4] relates to Mycobacterium tuberculosis. Nature of the data set: Antimycobacterial activity against Mycobacterium tuberculosis H37Ra assessed as inhibition of bacterial growth in log phase by agar dilution method. It counts as functional. In a few lines:
as §2

In data set [5] the test system is Mycobacterium tuberculosis. Kind of data set: Antimycobacterial activity against Mycobacterium tuberculosis H37Ra assessed as inhibition of bacterial growth in dormant phase. It counts as functional. In a few lines: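 MTB grown in 7H9 with glycerol, OADC and Tween 80 at 37 °C with rolling to OD600 ~0.6, then washed and held in PBS 6 weeks at 37 °C. Starved cells (~1×10^7 in 1 mL PBS) were exposed to compounds in DMSO at various concentrations for 7 days with shaking. After washing, dilutions were plated on antibiotic-free 7H11 and counted after 4 weeks. MIC was complete growth inhibition, in triplicate.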

For data set [6], the target named is T1, Isocitrate lyase (Mycobacterium tuberculosis) (UniProt P9WKK7).
T1 sequence (whole entry): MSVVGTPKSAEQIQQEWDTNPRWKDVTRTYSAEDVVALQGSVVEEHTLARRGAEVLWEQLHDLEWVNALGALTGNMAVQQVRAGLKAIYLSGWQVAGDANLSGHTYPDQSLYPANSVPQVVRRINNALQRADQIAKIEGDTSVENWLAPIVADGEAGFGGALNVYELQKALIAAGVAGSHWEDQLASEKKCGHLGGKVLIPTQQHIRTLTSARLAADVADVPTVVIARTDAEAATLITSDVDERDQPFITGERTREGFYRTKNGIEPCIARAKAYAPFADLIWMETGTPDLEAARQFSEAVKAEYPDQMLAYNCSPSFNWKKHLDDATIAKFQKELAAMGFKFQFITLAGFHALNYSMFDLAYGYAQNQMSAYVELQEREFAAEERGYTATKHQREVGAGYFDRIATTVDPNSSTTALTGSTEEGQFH
Kind of data set: Inhibition of Mycobacterium tuberculosis isocitrate lyase […]. In short, it runs like this:
(§3)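 Isocitrate lyase activity was measured at 37 °C as glyoxylate-phenylhydrazone formation from isocitrate with phenylhydrazine, MgCl2 and 2-mercaptoethanol in potassium phosphate buffer. After 10 min the mixture was diluted and absorbance read at 324 nm. Test compounds were added from a 10 mM solution; the 3-nitropropionic acid reference came from a 100 mM solution. % inhibition = (control − test)/control × 100.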

Data set [7] deals with T1, Isocitrate lyase (Mycobacterium tuberculosis). Kind of data set: Inhibition of Mycobacterium tuberculosis isocitrate lyase at 100 mM. In short, it runs like this: as §3
For data set [8], the target named is Human immunodeficiency virus type 1 reverse transcriptase (Human immunodeficiency virus 1, UniProt Q72547). Kind of data set: Inhibition of HIV1 reverse transcriptase. In short, it runs like this: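 The radiometric reaction used wild-type RT in 50 mM Tris-HCl pH 7.8 with DTT, glutathione, EDTA, KCl, MgCl2, BSA, Triton X-100, poly(rC)·oligo(dG) template/primer and [3H]dGTP. It ran 15 min at 37 °C, was stopped with carrier DNA, pyrophosphate and TCA, and held on ice 30 min.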

19 compounds from ChEMBL document CHEMBL1649368, “Novel isatinyl thiosemicarbazones derivatives as potential molecule to combat HIV-TB co-infection” (Eur J Med Chem, 2011) can be followed below.

Each structure is given as a SMILES string. pEC50, pIC50: −log10 of the molar value. In brackets after ≈: the same amount, converted by molar mass.

By pEC50 is commonly meant the EC50 on a negative log10 scale, so that one unit is a factor of ten. Usually CC50 stands for the concentration giving 50% cytotoxicity. Usually MIC stands for the lowest concentration found to suppress growth. On to `CCn1cc(C(=O)O)c(=O)c2cc(F)c(N3CCN(CN4C(=O)/C(=N\NC(=S)NO)c5cc(F)ccc54)C(C)C3)c(F)c21` (centres undefined), for which the pEC50 in data set [1] is 5.00. The CC50 at 120 h in data set [2] came out at 187 µM. Further, the figures for the MIC in data set [3], in data set [4] and in data set [5] were 0.65 µM (≈ 0.401 µg/mL), 0.65 µM (≈ 0.401 µg/mL) and 36.9 µM (≈ 22.8 µg/mL), respectively.

As for `Cc1ccc2c(c1)/C(=N/NC(=S)NO)C(=O)N2CN1CCN(c2cc3c(cc2F)c(=O)c(C(=O)O)cn3C2CC2)CC1`, the pEC50 in data set [1] is 4.68. The compound also returned a CC50 at 120 h in data set [2] of 304 µM. Besides, the results for the MIC in data set [3] and in data set [5] were 0.67 µM (≈ 0.398 µg/mL) and 12.1 µM (≈ 7.19 µg/mL), respectively.

As usually defined, the inhibition is the relative decrease from the control value, in per cent. Read a low inhibition as a weak effect. Take `CONC(=S)N/N=C1\C(=O)N(CN2CCN(c3ccc(OC)cc3)CC2)c2ccc(C)cc21`: the pEC50 in data set [1] is 5.01. In addition, it took 324 µM to reach half-maximal cytotoxicity in data set [2] (CC50 at 120 h). The MIC in data set [3] is 6.68 µM (≈ 3.13 µg/mL); in data set [4], 0.16 µM (≈ 0.075 µg/mL); in data set [5], 9.74 µM (≈ 4.56 µg/mL). Moreover, the inhibition in data set [6] worked out at 23.3%.

As for `O=C(O)CC[N+](=O)[O-]`, in data set [7], the inhibition was found to be 66%.

Regarding `CCN(CC)CN1C(=O)/C(=N\NC(=S)NOC)c2cc(C)ccc21`, the negative-log EC50 (pEC50) in data set [1] is 4.27. Also, it took 573 µM to reach half-maximal cytotoxicity in data set [2] (CC50 at 120 h). The compound further returned an MIC in data set [3] of 8.96 µM (≈ 3.13 µg/mL). This compound came in with an inhibition in data set [6] of 18.9%.

For `CONC(=S)N/N=C1\C(=O)N(CN2CCN(c3cc4c(cc3F)c(=O)c(C(=O)O)cn4C3CC3)CC2)c2ccc(C)cc21`, the pEC50 in data set [1] was 5.04. In data set [2], the CC50 at 120 h came out at 232 µM. In data set [3], this compound came in with an MIC of 0.66 µM (≈ 0.401 µg/mL). The inhibition in data set [6] is 63.4%.

What is called pIC50 is the IC50 on a negative log10 scale, so that one unit is a factor of ten. Lower therefore signals a large IC50. With `CONC(=S)N/N=C1\C(=O)N(CN2CCN(c3ccc(Cl)cc3)CC2)c2ccc(C)cc21`, the pEC50 in data set [1] was 5.77. The cytotoxic concentration (CC50) at 120 h in data set [2] was found to be 300 µM. Besides, the minimal inhibitory concentration (MIC) in data set [3] worked out at 3.3 µM (≈ 1.56 µg/mL); in data set [4], 0.65 µM (≈ 0.307 µg/mL); in data set [5], 20.4 µM (≈ 9.64 µg/mL). This compound returned an inhibition in data set [6] of 9.49%. Moreover, the pIC50 in data set [8] was 4.94.

On to `CCn1cc(C(=O)O)c(=O)c2cc(F)c(N3CCN(CN4C(=O)/C(=N\NC(=S)NO)c5cc(C)ccc54)C(C)C3)c(F)c21` (centres undefined), for which the pEC50 in data set [1] is 4.93. The compound further came in with a CC50 at 120 h in data set [2] of 244 µM. Also, the MIC in data set [3] worked out at 0.65 µM (≈ 0.399 µg/mL); in data set [4], 0.64 µM (≈ 0.393 µg/mL); in data set [5], 34.6 µM (≈ 21.2 µg/mL).

Take `CO[C@H]1/C=C/O[C@@]2(C)Oc3c(C)c(O)c4c(O)c(c(/C=N/N5CCN(C)CC5)c(O)c4c3C2=O)NC(=O)/C(C)=C\C=C\[C@H](C)[C@H](O)[C@@H](C)[C@@H](O)[C@@H](C)[C@H](OC(C)=O)[C@@H]1C` [RIFAMPIN]: the minimal inhibitory concentration (MIC) in data set [4] came out at 0.12 µM (≈ 0.0988 µg/mL); in data set [5], 15.2 µM (≈ 12.5 µg/mL).

Regarding `CONC(=S)N/N=C1\C(=O)N(CN2CCN(c3c(F)cc4c(=O)c(C(=O)O)cn(C5CC5)c4c3OC)CC2C)c2ccc(C)cc21` (centres undefined), in data set [1], the pEC50 was 5.73. Also, the midpoint of cytotoxicity in data set [2], the CC50 at 120 h, lay at 154 µM. Also, the MIC in data set [3] was 0.31 µM (≈ 0.202 µg/mL); in data set [4], 0.31 µM (≈ 0.202 µg/mL); in data set [5], 17.8 µM (≈ 11.6 µg/mL).

As to `O=C1/C(=N\NC(=S)NO)c2cc(F)ccc2N1CN1CCN(c2ccc(Cl)cc2)CC1`, the negative-log EC50 (pEC50) in data set [1] is 5.16. The CC50 at 120 h in data set [2] was 194 µM. In addition, the MIC in data set [3] was 3.37 µM (≈ 1.56 µg/mL). In addition, the inhibition in data set [6] was determined as 18.5%.

For `CONC(=S)N/N=C1\C(=O)N(CN2CCN(c3ccc(Cl)cc3)CC2)c2ccc(F)cc21`, the pEC50 in data set [1] was 5.42. Also, the CC50 at 120 h in data set [2] stood at 347 µM. For the same compound, the MIC in data set [3] was found to be 3.27 µM (≈ 1.56 µg/mL); in data set [4], 0.67 µM (≈ 0.32 µg/mL); in data set [5] it was 42.1 µM (≈ 20.1 µg/mL). The inhibition in data set [6] is 28.4%. The compound further had a pIC50 in data set [8] of 4.78.

As for `CCn1cc(C(=O)O)c(=O)c2cc(F)c(N3CCN(CN4C(=O)/C(=N\NC(=S)NOC)c5cc(F)ccc54)CC3)cc21`, in data set [1], the pEC50 is 4.98. In data set [2], it took 144 µM to reach half-maximal cytotoxicity (CC50 at 120 h). Besides, the MIC in data set [3] was determined as 0.67 µM (≈ 0.402 µg/mL); in data set [4], 4.25 µM (≈ 2.55 µg/mL); in data set [5], 17 µM (≈ 10.2 µg/mL).

Regarding `Cc1ccc2c(c1)/C(=N/NC(=S)NO)C(=O)N2CN1CCN(c2ccc(Cl)cc2)CC1`, the pEC50 in data set [1] is 5.21. In data set [2], half-maximal cytotoxicity (CC50 at 120 h) was put at 335 µM. In data set [3], the MIC amounted to 6.82 µM (≈ 3.13 µg/mL). The inhibition in data set [6] came to 11%. In data set [8], the pIC50 is 4.63.

Take `CONC(=S)N/N=C1\C(=O)N(CN2CCOCC2)c2ccc(F)cc21`: the pEC50 in data set [1] was 4.54. Besides, the CC50 at 120 h in data set [2] came to 274 µM. For the same compound, the figures for the MIC in data set [3], in data set [4] and in data set [5] were 4.25 µM (≈ 1.56 µg/mL), 3.37 µM (≈ 1.24 µg/mL) and 13.5 µM (≈ 4.95 µg/mL), respectively. Moreover, the inhibition in data set [6] stood at 15.9%.

On to `CONC(=S)N/N=C1\C(=O)N(CN2CCN(c3ccc(Cl)cc3)CC2)c2ccc(Cl)cc21`, for which the pEC50 in data set [1] was 5.61. This compound showed a CC50 at 120 h in data set [2] of 229 µM. Further, the MIC in data set [3] was 6.34 µM (≈ 3.13 µg/mL); in data set [4], 6.82 µM (≈ 3.37 µg/mL); in data set [5] it was 27.3 µM (≈ 13.5 µg/mL). Also, the inhibition in data set [6] worked out at 6.38%. Besides, the negative logarithm of the IC50 (pIC50) in data set [8] is 6.60.

As for `NNC(=O)c1ccncc1` [ISONIAZID], the MIC stood at 0.36 µM (≈ 0.0494 µg/mL) in data set [4] and 182 µM (≈ 25 µg/mL) in data set [5].

In the case of `CCn1cc(C(=O)O)c(=O)c2cc(F)c(N3CCN(CN4C(=O)/C(=N\NC(=S)NOC)c5cc(Cl)ccc54)CC3)cc21`, in data set [1], the pEC50 is 4.72. The same compound came in with a CC50 at 120 h in data set [2] of 193 µM. Also, the MIC in data set [3] turned out to be 0.65 µM (≈ 0.4 µg/mL); in data set [4], 0.63 µM (≈ 0.388 µg/mL); in data set [5], 19.6 µM (≈ 12.1 µg/mL).

In the case of `O=C(O)c1cn(C2CC2)c2cc(N3CCN(CN4C(=O)/C(=N\NC(=S)NO)c5cc(F)ccc54)CC3)c(F)cc2c1=O`, the pEC50 in data set [1] is 4.78. For the same compound, the CC50 at 120 h in data set [2] amounted to 222 µM. Moreover, the MIC was determined as 0.33 µM (≈ 0.197 µg/mL) in data set [3], 3.27 µM (≈ 1.95 µg/mL) in data set [4] and 13.1 µM (≈ 7.82 µg/mL) in data set [5].
